An excerpt weighted towards active compounds, which were near 3.1% of everything screened.
Ins promoter up: MIN6 insulin promoter up-regulation | AID 1625 | z-score at 5 µM | MIN6 insulin promoter-GFP reporter, high-content imaging; active compounds read high | hit rate 0.3% among 190,000;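 active = z-score above 3 at 5 µM with at least 500 cells counted in the well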
Yeast lifespan up: extends the lifespan of yeast; S. cerevisiae growth with nicotinamide, OD615; deaD strain in restrictive glucose medium; inhibition of the nicotinamide effect, % at 10 µM; hit rate 0.68% among 130,000; AID 775;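 active = inhibition above a set limit, placed 3 SD over the median of all compounds, cut at about 26% in these data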;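 note: 0% = nicotinamide-treated wells and 100% = cells grown without nicotinamide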
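assay system = DeaD-strain S. cerevisiae | measured by = absorbance at 615 nm | probe or stimulus = nicotinamide 1.5 mM | buffer or medium = CSMM-D glucose medium, restrictive | times = 48 h at 30 °C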
INS promoter inh: TRM-6 insulin promoter activity inhibition; TRM-6 cells (human fetal islet line), insulin promoter-eGFP reporter, imaging; reporter expression induced with tamoxifen; hit rate 0.9% among 130,000; AID 1273; inhibition, % at 2 µM;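 active = inhibition above the mean plus 3 SD, with well images judged a real hit on visual review, cut at about 60% in these data, passing the limit was not always enough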
Yeast growth inh: yeast BB579 growth reduction in restrictive medium; hit rate 0.51% among 140,000; AID 804; S. cerevisiae BB579 growth, OD615, 48 h; inhibition, % at 10 µM;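 active = inhibition above a set limit, 3 SD over the mean compound inhibition, cut at about 44% in these data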
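Test system: Saccharomyces cerevisiae DeaD strain BB579, replicative lifespan model yeast | Buffer or medium: Restrictive CSMM-D medium | Doses: One dose, 10 µM compound with 0.25% DMSO | Incubation: 48 h exposure, 30 °C | Detection: Culture absorbance at 615 nm | Control set: Amphotericin B at 10 µg/mL as positive control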
RAM network inh: yeast RAM network inhibition | S. cerevisiae dse1pr::URA3 reporter, 5-FOA growth OD615, 2 d; analog-sensitive cbk1-as2 kinase mutant strain | inhibition, % at 50 µM | hit rate 1.8% among 190,000;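 active = inhibition above a set limit, 3 SD over mean compound inhibition, cut at about 8.4% in these data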;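 note: 0% = DMSO-only wells with no growth and 100% = 10 µM 1-NA-PP1 full growth; inhibition rescues growth on 5-FOA so higher OD means more RAM inhibition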
RAM efflux-def: RAM network inhibitors in efflux-deficient yeast; shares compounds with RAM network inh; AID 1305; 1,200 tested, under 10 active; max inhibition, %; S. cerevisiae efflux-deficient reporter strain, 5-FOA growth OD615, 2 days; call rule not given here;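 note: plate controls were vehicle for no effect and reference inhibitor for full effect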
* = called active by the depositor; x = no result given.

SMILES | Ins promoter up | Yeast lifespan up | INS promoter inh | Yeast growth inh | RAM network inh | RAM efflux-def
Cc1ccc(-n2c(SCC(=O)N3CCCc4ccccc43)nnc2-c2cccnc2)c(C)c1 | 0.58 | 6 | -100 | -55 | 12* | 1
COC(=O)C1=CN(Cc2cccs2)C=C(C(=O)OC)C1c1cccc(Cl)c1 | 0.01 | x | x | x | 13* | 2
COc1ccc2c(C)cc(SCC(=O)c3ccc4c(c3)OCO4)nc2c1 | -0.16 | -12 | -37 | -15 | 12* | 5
O=C1c2ccccc2-c2nc3ncnn3c(-c3ccccc3)c21 | x | x | -3 | x | x | x
CN(c1cccc(NC(=O)CN(c2ccc(F)cc2)S(C)(=O)=O)c1)S(C)(=O)=O | 0.1 | x | x | x | 13* | 3
O/N=C/c1cc(Br)ccc1OCc1ccc(F)cc1 | x | x | -19 | x | x | x
Cc1cc(/C=C(/C#N)c2cccc(Cl)c2)c(C)n1C | 0.02 | -10 | -23 | -57 | 17* | 4
C=CCn1c(COc2ccc3c(c2)CCCC3)nnc1SCC(=O)Nc1cccc(SC)c1 | 0.56 | -9 | x | -17 | 15* | 4
Nc1nc(-c2ccccc2)c(N=Nc2cccnc2)s1 | 1.4 | x | x | x | 13* | 2
Cc1ccc(SCC(=O)N2c3ccccc3Sc3ccccc32)cc1 | 0.67 | -18 | 37 | -31 | 14* | 2
CCOc1ccc(S(=O)(=O)n2cc(-c3ccccc3)c(N)n2)cc1 | -0.26 | 6 | 38 | -16 | 4 | x
COC(=O)Cc1ccc(NC(=S)NCCSc2ccc(Cl)cc2)cc1 | 0.09 | x | x | x | x | x
CCCCN1C(=O)C2(NNc3ccccc3O2)c2ccccc21 (configuration not stated) | x | -7 | -170 | 3 | 15* | 3
CC(=O)NCCn1c(SCc2cccc([N+](=O)[O-])c2)nc2ccccc2c1=O | -0.83 | x | -13 | x | 12* | 3
O=C(CSc1ccc(Cl)cc1)N1CCN(c2ccc([N+](=O)[O-])cc2Cl)CC1 | -1.1 | -2 | -54 | -21 | 14* | 5
O=C1NC(=S)N/C1=C\c1ccc(Oc2ccc(C(F)(F)F)cc2[N+](=O)[O-])c(Cl)c1 | -0.15 | x | x | x | x | x
COc1ccc(C(=O)/C=C/c2ccc(O)cc2)c(O)c1CC=C(C)C | 0.77 | -7 | 14 | -27 | 24* | 2
COc1cccc(NC(=O)CSc2nnc(COc3ccc4c(c3)CCCC4)o2)c1 | -0.4 | x | 11 | -19 | 12* | 2
CC(C)N(Cc1nc(-c2ccc(Cl)cc2)no1)C(=O)/C=C/c1ccccc1 | x | -2 | x | -60 | 12* | 2
CCOC(=O)C1(Cc2ccc(Cl)cc2)CCN(C(=O)c2cc(C)nc(C)n2)CC1 | 1.9 | x | x | x | 1 | x
CC(C)N(c1ccccc1)c1ccc(NC(=O)COC(=O)CCN2C(=O)c3cccc([N+](=O)[O-])c3C2=O)cc1 | 0.15 | 1 | 37 | -8 | 7 | x
Cc1ccc(C)c(N2CCN(C(=O)c3cc(S(=O)(=O)N4CCOCC4)ccc3F)CC2)c1 | 0.39 | 0 | -88 | -29 | 2 | x
COc1ccc(OC2C(=O)N(Cc3ccc(F)cc3)C2c2cc(OC)c(OC)c(OC)c2)cc1 (configuration not stated) | 1.3 | 0 | x | -24 | 2 | x
CN(C)/C=C1\C(=O)NN=C1C(F)(F)F | 0.35 | x | -36 | x | 2 | x
Cc1cccc(NC(=O)CCC(=O)OCC(=O)c2ccc(Oc3ccc([N+](=O)[O-])cc3)cc2)c1 | -0.44 | 18 | 53 | -34 | 21* | 3
SMILES | Ins promoter up | Yeast lifespan up | INS promoter inh | Yeast growth inh | RAM network inh | RAM efflux-def
COc1ccc(OC)c(NC(=O)c2ccc(NS(=O)(=O)c3c(C)noc3C)cc2)c1 | 0.99 | -6 | x | -39 | 0 | x
Cc1nc(C)c(NC(=O)N2CCc3ccccc32)cc1NC(=O)N1CCc2ccccc21 | -1.1 | -7 | 18 | -43 | 12* | 3
CCCC(=O)C1=C(O)C(C(=O)OC)C(C)(C)CC1=Nc1cccc2ccccc12 (configuration not stated) | x | x | -106 | -2 | 12* | 4
COC(=O)C/C=C/[C@@H](C)[C@@H](/C=N/OC[C@H]1O[C@H](c2ccccc2)C=C[C@@H]1Oc1ccc(OC)cc1)NS(=O)(=O)c1ccc(C)cc1 | -1.4 | 10 | 5 | -30 | 16* | 3
CC/S(=N\S(=O)(=O)c1ccc(C)cc1)c1ccccc1 (configuration not stated) | 0.41 | x | x | x | x | x
COc1cc(O)c2c(c1)OC(C)(C)CC2=O | 0.02 | -11 | -45 | -15 | 1 | x
O=C1NCCc2c1[nH]c1ccc([N+](=O)[O-])cc21 | -0.8 | x | 40 | x | 1 | x
Cc1ccc2c(c1)CCCN2C(=O)c1ccoc1C | 0.11 | -20 | -12 | -17 | 0 | x
CN(c1ccc(C(=O)NCCSCc2ccc(Cl)cc2)cc1)S(=O)(=O)c1ccccc1 | 0.67 | 6 | -16 | -46 | 20* | 3
CCCCCCCCNC(=O)CC(NS(=O)(=O)c1ccc(NC(C)=O)cc1)C(C)C (configuration not stated) | 0.33 | 7 | -78 | -44 | 13* | 2
CCCCSC1=N/C(=C/c2ccsc2)C(=O)N1c1ccccc1 | 0.11 | 0 | 6 | -15 | 16* | 3
CCNc1nc(NCC)nc(SCCOC(=O)c2ccccc2)n1 | x | x | 72 | -11 | 1 | x
COc1nc2ccc(C)cc2cc1-c1noc(-c2ccccc2)n1 | 0.1 | -26 | -31 | -53 | 12* | 3
CS(=O)(=O)Nc1ccc(C(=O)Nc2ccccc2Sc2ccccc2)cc1 | 0.28 | 6 | 4 | -35 | 12* | 1
Cc1ccc(SCCNC(=S)Nc2ccc(C)c(C)c2)cc1 | x | -6 | -3 | 14 | 13* | 3
Cc1ccc(NC(=O)CN(C)S(=O)(=O)c2cccs2)cc1C | 0.73 | -8 | -8 | -60 | 0 | x
S=C1NCCNC(=S)NCCOCCOCCN1 | -0.55 | x | 0 | x | 4 | x
CCOC(=O)c1c(C)[nH]c(C)c1C(=O)COC(=O)/C=C/c1cccc(C(F)(F)F)c1 | 0.31 | -1 | 14 | -7 | 23* | 3
CSc1ccccc1-c1nnc(-c2ccc(C)cc2)o1 | x | -8 | 33 | -55 | 14* | 1
O=C(/C=C/c1ccccc1)Nc1ccc(Cl)cn1 | 0.28 | x | -11 | x | 2 | x
C/C(=N\OC(=O)c1ccc(OC(C)C)cc1)c1ccc(C)c(C)c1 | x | -8 | -11 | -16 | 12* | 3
CCOc1ccc(Cc2c(Cl)nc(SC)nc2N(C)C)cc1 | x | -4 | x | -34 | 7 | x
CCOc1ccc2nc(SC3CC(=O)N(c4cccc(OC)c4)C3=O)sc2c1 (configuration not stated) | 0.24 | -2 | 7 | -23 | 3 | x
CCC(=O)Nc1nc2cc(OC)ccc2s1 | 0.49 | -10 | -10 | -16 | 0 | x
O=C(CC1C(=O)NCCN1Cc1cccc(Oc2ccccc2)c1)NCCc1cnccn1 (configuration not stated) | x | x | x | x | 0 | x
O/N=C/c1cc(Br)ccc1OCc1cccc(F)c1 | -0.73 | -7 | 23 | -22 | 12* | 2

Source: PubChem (several laboratories)
